PKD1 inh: inhibitors of human PKD1 kinase; inhibition, % (no concentration beside the values); AID 797; Q15139; PKD1 kinase fluorescence polarization assay; actives 0.056% (n = 200,000); in the data active = inhibition above about 50%
Cl transport mod: modulators of human KCC2 chloride dependent transport. Q9H2X9. B-score of Tl+ flux slope (higher = more flux/activation; lower = inhibition) at 10 µM. KCC2 cells, thallium flux FluoZin-2 fluorescence. actives 2.2% (n = 190,000);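 active = thallium flux slope and its plate-corrected score both differing from the plate sample mean at a set confidence after two filtering rounds, in either direction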;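 also: slope of fluorescence scaled to starting intensity during 10 to 20 s after thallium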
MDM2 E3 inh: inhibitors of human Mdm2 E3 ubiquitin ligase; actives 0.11% (n = 210,000); signal enhancement, % at 5 µM; Q00987; cell-based MDM2 ubiquitination luciferase reporter, 2 h; 0 = plate control, 100 = twice control, blank-subtracted;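 active = signal enhancement of 30% or more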;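 also: luminescence tracks abundance of the self-degrading MDM2-luciferase fusion protein; higher signal means inhibition of MDM2 E3 ligase activity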
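system = mammalian cells stably expressing self-ubiquitinating, self-degrading MDM2 E3–luciferase fusion | quantity = 2000 cells per well seeded | incubation = 4 h cell settling then 2 h compound exposure, 37 °C | signal = SteadyLite luminescence, 15 min reagent step | benchmarks = plate control and blank wells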
Arbovirus inh: blocks arbovirus infection. arbovirus infection cell-based antiviral screen. actives 0.37% (n = 200,000). inhibition, % at 10 µM; in the data active = inhibition above about 30%
ROMK primary: modulates human ROMK potassium channel activity; B-score at 10 µM; Tet-inducible ROMK, thallium flux fluorescence; actives lie on both sides; P48048; actives 2% (n = 130,000);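 active = signal ratio slope over the read window, or its plate-corrected B-score, at least 3 SD from the plate mean, either direction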;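 also: B-score of the F/F0 ratio slope over 7 to 12 s after thallium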
Target sequence (P48048 whole entry, looked up): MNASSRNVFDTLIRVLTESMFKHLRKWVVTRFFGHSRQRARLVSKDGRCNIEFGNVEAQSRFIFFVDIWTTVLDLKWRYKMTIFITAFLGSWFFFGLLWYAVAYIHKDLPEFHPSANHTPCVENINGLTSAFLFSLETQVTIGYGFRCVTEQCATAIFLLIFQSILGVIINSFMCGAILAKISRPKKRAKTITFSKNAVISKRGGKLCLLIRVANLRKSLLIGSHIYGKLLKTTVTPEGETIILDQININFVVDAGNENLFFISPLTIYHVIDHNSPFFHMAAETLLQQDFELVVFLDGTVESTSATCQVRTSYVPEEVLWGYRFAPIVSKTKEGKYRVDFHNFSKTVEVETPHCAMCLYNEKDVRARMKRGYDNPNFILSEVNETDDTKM
Calpain2 inh: blocks pig calpain II enzyme activity; purified calpain II, fluorogenic peptide substrate, 30 min; inhibition, % at 16 µM; actives 0.37% (n = 220,000); AID 1236;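 active = inhibition above about 50%, limit read from the data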
KCC2 sec1: confirmation of human KCC2 transport modulators | shares compounds with Cl transport mod | HEK293-KCC2, thallium flux, FluoZin2 fluorescence; stronger effect = higher value | normalised thallium flux (F/F0 slope) at 10 µM | actives 15% (n = 3,700);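 active = thallium flux slope above the same plate's solvent-only control mean plus 3 SD; inconclusive = the two replicate wells disagree; inactive = no significant difference from solvent-only control wells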
KCC2 bumet counter: thallium flux persisting under bumetanide in KCC2 cells, counter-screen secondary assay. shares compounds with Cl transport mod. HEK293-KCC2 + bumetanide/ouabain, thallium flux FluoZin2; stronger effect = higher value. normalized thallium flux at 10 µM. actives 49% (n = 3,700). AID 1714;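 active = thallium entry rate above the same plate's blocked-transporter control wells by more than 3 SD; inconclusive = the two repeat wells disagree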;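 also: raw slope of fluorescence over initial fluorescence between 10 and 20 s after thallium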
KCC2 secondary2: KCC2 (human) modulation, second secondary assay. shares compounds with Cl transport mod. AID 1715. actives 23% (n = 3,700). normalized thallium flux at 10 µM. HEK293-KCC2, thallium flux FluoZin2 fluorescence; actives lie on both sides; F/F0 rise rate, 10–20 s post-thallium;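 active = thallium flux slope more than 3 SD above or below the plate's solvent-only control mean, mostly below; inconclusive = the two repeat wells disagreed; inactive = no significant shift from solvent-only controls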;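 also: raw slope with 0.1% DMSO as baseline and bumetanide as block control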
HEK counter1: parental HEK flux effect, counter-screen | shares compounds with Cl transport mod | HEK293 parental cells, thallium flux FluoZin2, ouabain; baseline-ratio fluorescence slope, 10–20 s after thallium | thallium flux rate (normalised fluorescence) at 10 µM | actives 46% (n = 3,700) | AID 1716;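 active = thallium flux rate significantly above the same plate's solvent-only control wells, beyond their mean plus 3 SD; inconclusive = the two replicate wells gave conflicting results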
KCC2 retest ouab: KCC2 (human) modulation, ouabain retest | shares compounds with Cl transport mod | HEK293-KCC2, thallium flux FluoZin2 fluorescence; bidirectional: low = inhibitor, high = activator | raw Tl+ flux slope (below DMSO = inhibition, above = activation) at 10 µM | actives 48% (n = 3,700) | AID 1717;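 active = thallium flux slope beyond 3 SD from same-plate DMSO control mean in most replicates, usually higher, sometimes lower; inconclusive = repeat tests gave conflicting results; inactive = no significant difference from controls in most replicates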;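 also: slope of initial-normalized fluorescence between seconds 10 and 20 after thallium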
HEK293 Tl flux2: counter-screen for KCC2 modulators: effect in parental HEK293 cells. shares compounds with Cl transport mod. thallium flux FluoZin-2 fluorescence slope. thallium flux slope at 10 µM. actives 33% (n = 3,700). AID 1718;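 active = thallium flux slope above the same plate's solvent-control mean plus 3 SD in both duplicate wells; inconclusive = duplicate wells that disagreed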;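 also: run without ouabain in cells lacking the KCC2 cotransporter; slope of fluorescence scaled to its starting value between 10 and 20 s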
The depositor's hits bear a star. An excerpt weighted towards active compounds, which were near 3.7% of everything screened.

O=C(Nc1nnc(-c2ccncc2)o1)c1ccc(Br)s1 was read as PKD1 inh -1, Cl transport mod 4.6*, MDM2 E3 inh -13, Arbovirus inh -13, ROMK primary 0.42, Calpain2 inh 36, KCC2 sec1 0.017, KCC2 bumet counter 0.0096*, KCC2 secondary2 0.031, HEK counter1 0.014*, KCC2 retest ouab 0.02 and HEK293 Tl flux2 0.015*.
For Cc1ccc(CCNC(=O)c2ccc(CS(=O)(=O)Cc3ccccc3F)o2)cc1 the results were PKD1 inh -2, Cl transport mod -6.8*, MDM2 E3 inh -16, Arbovirus inh -5, ROMK primary -1.5, Calpain2 inh -16, KCC2 sec1 0.0064, KCC2 bumet counter inconclusive, KCC2 secondary2 inconclusive, HEK counter1 0.0074, KCC2 retest ouab 0.018 and HEK293 Tl flux2 0.012.
`O=C(C1CCCN(S(=O)(=O)c2cccc3nsnc23)C1)N1CCc2ccccc2C1` (stereo unspecified) gave PKD1 inh -11, Cl transport mod -3.2*, Arbovirus inh -12, ROMK primary -1.1, Calpain2 inh 7, KCC2 sec1 0.0078, KCC2 bumet counter 0.0054, KCC2 secondary2 0.03, HEK counter1 0.0073, KCC2 retest ouab 0.019 and HEK293 Tl flux2 0.011.
S=C(NCCCN1CCOCC1)Nc1ccc(Cl)c(Cl)c1 was read as PKD1 inh -12, Cl transport mod -0.9, Arbovirus inh -1, ROMK primary -0.19 and Calpain2 inh -3.
`CN(Cc1cn(Cc2ccccc2)nc1-c1ccc2c(c1)OCO2)Cc1nccn1C` gave PKD1 inh 1, Cl transport mod 0.25, MDM2 E3 inh 6, Arbovirus inh -1, ROMK primary 0.057 and Calpain2 inh 0.
O=C(Nc1nnc(-c2ccc3c(c2)CCCC3)o1)c1ccc(Cl)cc1Cl was read as PKD1 inh 4, MDM2 E3 inh -4, Arbovirus inh -20 and Calpain2 inh -30.
`CCc1ccc(NC(=O)CSCc2ccc(C(=O)O)cc2)cc1` gave PKD1 inh -7, Cl transport mod 0.4, Arbovirus inh 1, ROMK primary -0.12 and Calpain2 inh 9.
Screening Cc1ccccc1C(=O)NC(=S)Nc1ccccc1[N+](=O)[O-] returned PKD1 inh -8, Cl transport mod 14*, MDM2 E3 inh -5, Arbovirus inh 1, Calpain2 inh -8, KCC2 sec1 0.0073, KCC2 bumet counter 0.013*, KCC2 secondary2 0.028, HEK counter1 0.011*, KCC2 retest ouab 0.021 and HEK293 Tl flux2 0.011.
Screening CC(Oc1ccc(-c2ccccc2)c(F)c1)c1ccn(S(=O)(=O)c2ccc(Br)cc2)n1 (stereo unspecified) returned PKD1 inh 2, MDM2 E3 inh -7, Arbovirus inh 2 and Calpain2 inh 23.
O=[N+]([O-])c1ccc(Sc2cccc[n+]2[O-])c2nonc12 was read as Cl transport mod 8.4*, MDM2 E3 inh -69, Calpain2 inh 22, KCC2 sec1 0.0096, KCC2 bumet counter 0.023*, KCC2 secondary2 0.03, HEK counter1 0.015*, KCC2 retest ouab 0.023 and HEK293 Tl flux2 inconclusive.
Screening O=C(CN1C(=O)C2CC=CCC2C1=O)NC1=NCCS1 (stereo unspecified) returned PKD1 inh -5, Cl transport mod 0.13, MDM2 E3 inh -3, Arbovirus inh 0 and Calpain2 inh -29.
For C=CCON1C(=O)C(=O)N(OCC=C)[C@H]2CCCC[C@H]21 the results were Cl transport mod -1.1, MDM2 E3 inh -8 and Calpain2 inh 1.
For O=C1NC(Cc2c[nH]c3ccccc23)C(=O)N1CCOc1ccc(F)cc1 (stereo unspecified) the results were PKD1 inh -1, Cl transport mod -0.94, MDM2 E3 inh -10, Arbovirus inh -1 and Calpain2 inh 7.
Screening Cc1nc(N2CCN(Cc3ccccc3)CC2)nc2c1C(=O)CCC2 returned PKD1 inh 0, Cl transport mod -2.9*, MDM2 E3 inh -18, Arbovirus inh 9, ROMK primary 1.2, Calpain2 inh 29, KCC2 sec1 0.0065, KCC2 bumet counter 0.0042, KCC2 secondary2 inconclusive, HEK counter1 0.0069, KCC2 retest ouab 0.015* and HEK293 Tl flux2 0.0095.
COc1ccc(CNC(=O)c2ccc(C(C)(C)C)cc2)cc1 was read as PKD1 inh -11, MDM2 E3 inh 1, Arbovirus inh -4 and Calpain2 inh 7.
Screening Brc1ccc(CSc2nnc(-c3ccccn3)n2Cc2ccco2)cc1 returned PKD1 inh 1, MDM2 E3 inh -12, Arbovirus inh -11, ROMK primary 0.027, Calpain2 inh -1, KCC2 sec1 0.0081, KCC2 bumet counter inconclusive, KCC2 secondary2 inconclusive, HEK counter1 0.0045*, KCC2 retest ouab inconclusive and HEK293 Tl flux2 0.0073*.
For Cc1cc2cc(CNC(=O)c3ccc(C)c([N+](=O)[O-])c3)ccc2[nH]1 the results were PKD1 inh -6, Cl transport mod -4.2*, Arbovirus inh -4, ROMK primary 0.42, Calpain2 inh 29, KCC2 sec1 0.0087, KCC2 bumet counter 0.0063, KCC2 secondary2 0.029, HEK counter1 0.0076, KCC2 retest ouab inconclusive and HEK293 Tl flux2 0.01.
`CCOC(=O)c1cc(-c2ccccc2)n(CC(=O)Nc2ccc(OC)c(OC)c2)c1C` gave PKD1 inh -14, Cl transport mod -0.18, MDM2 E3 inh 3, Arbovirus inh 10, ROMK primary -0.62 and Calpain2 inh -55.

Screening data deposited in PubChem BioAssay by several laboratories.
